Data from ChEMBL document CHEMBL3621189, “Identification of non-peptidic cysteine reactive fragments as inhibitors of cysteine protease rhodesain” (Bioorg Med Chem Lett, 2015).
Activity calls are given as the source filed them. The rule behind the calls is not given here.

What was measured:
[1] = target: Rhodesain (Trypanosoma brucei rhodesiense) (UniProt Q95PM0); experiment: Time-dependent inhibition of Trypanosoma brucei rhodesiense Rhodesain expressed in Pichia pastoris using Z-Phe-Arg-AMC as substrate assessed as ratio of Kinact to Ki preincubated for 30 mins followed by substrate addition measured for 7 mins by fluorescence assay
[2] = test system: Trypanosoma brucei brucei; experiment: Antitrypanosomal activity against Trypanosoma brucei brucei 427 assessed as growth inhibition after 24 hrs by Alamar Blue assay; assay type: functional, organism-based; conditions: Trypanosoma brucei, 427, 24 h
HepG2 = experiment: Cytotoxicity against human HepG2 cells after 72 hrs by MTT assay; assay type: cell-based; conditions: HepG2, 72 h
[3] = target: Rhodesain (Trypanosoma brucei rhodesiense) (UniProt Q95PM0); experiment: Inhibition of Trypanosoma brucei rhodesiense Rhodesain expressed in Pichia pastoris using Z-Phe-Arg-AMC as substrate at 10 uM preincubated for 30 mins followed by substrate addition by fluorescence assay relative to control
In short: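 Single-concentration enzymatic screen of a 200-member cysteine-reactive electrophilic fragment library at 10 μM against rhodesain, scored as percent inhibition. Actives were retested at 10 μM in a confirmatory enzymatic assay.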

Sequence of Rhodesain (Trypanosoma brucei rhodesiense) (Q95PM0 1-450): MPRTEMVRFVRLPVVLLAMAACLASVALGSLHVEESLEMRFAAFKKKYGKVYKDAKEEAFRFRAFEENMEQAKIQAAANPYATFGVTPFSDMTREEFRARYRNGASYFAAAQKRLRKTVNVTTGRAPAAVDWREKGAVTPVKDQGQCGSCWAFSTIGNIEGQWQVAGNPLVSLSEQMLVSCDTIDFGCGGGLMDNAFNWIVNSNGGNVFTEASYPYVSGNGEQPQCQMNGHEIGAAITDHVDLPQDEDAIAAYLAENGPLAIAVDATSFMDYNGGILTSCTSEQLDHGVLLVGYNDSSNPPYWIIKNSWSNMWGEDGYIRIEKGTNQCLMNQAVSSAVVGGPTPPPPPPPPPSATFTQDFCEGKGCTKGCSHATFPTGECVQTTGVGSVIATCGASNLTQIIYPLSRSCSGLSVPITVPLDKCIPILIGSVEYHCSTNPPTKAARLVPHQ

| SMILES | Ratio [1] | IC50 [2] | inhibition [1] | inhibition [3] | IC50 (HepG2) |
| --- | --- | --- | --- | --- | --- |
| CC(C)CC(=O)N1CCC(C(=O)NC/C=C/S(C)(=O)=O)CC1 |  | > 50 µM | inactive | < 40% | > 150 µM |
| COC(=O)/C=C/CNC(=O)C1CCN(C(=O)CC(C)C)CC1 |  | > 50 µM | inactive | < 40% | > 150 µM |

Now from value to molecule, other results behind:

| Ratio [1] | IC50 [2] | inhibition [1] | inhibition [3] | SMILES | IC50 (HepG2) |
| --- | --- | --- | --- | --- | --- |
| 13.2 M⁻¹ s⁻¹ | 43.4 µM |  |  | COC(=O)/C=C/CNC(=O)c1cc(-c2ccc(C)cc2)on1 | > 150 µM |
| 18.3 M⁻¹ s⁻¹ | 30.3 µM |  |  | COC(=O)/C=C/CNC(=O)c1sc(-c2ccccc2F)nc1C | > 150 µM |
|  | 29.5 µM | inactive | < 40% | Cc1ccc(-c2cc(C(=O)NC/C=C/S(C)(=O)=O)no2)cc1 | 76 µM |
| 3.47 M⁻¹ s⁻¹ | 30.2 µM |  | < 40% | Cc1nc(-c2ccccc2F)sc1C(=O)NC/C=C/S(C)(=O)=O | 69 µM |
